Platelet DG rel: platelet dense granule release activity | human platelet-rich plasma, SFLLRN dense granule ATP release, luminescence | inhibition, %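 (compounds screened at 7.5 µM in platelet-rich plasma)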 | actives 0.22% (n = 300,000);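 active means mean replicate score, as percent of positive control, at or above 50; inconclusive means mean below 50 but at least one replicate at or above 50; inactive means mean and every replicate below 50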
SENP7 inh: inhibitors of human SENP7 protease | actives 1.5% (n = 330,000) | recombinant SENP7, Z-RLRGG-aminoluciferin luminescence, 40 min | AID 434973 | inhibition, % at 5 µM | Q9BQF6;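 active means inhibition above about 50% at the single test dose, limit read from the data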;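 further: plate controls were DMSO with enzyme for no effect and no enzyme buffer wells for full effect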
SENP8 block-1: SENP8 protease inhibition; Q96LD8; purified SENP8, Z-RLRGG-aminoluciferin cleavage, luminescence; inhibition, % at 10 µM; actives 1.2% (n = 330,000); AID 2540; in the data active means inhibition above about 50%
Target sequence (Q96LD8 whole entry, looked up): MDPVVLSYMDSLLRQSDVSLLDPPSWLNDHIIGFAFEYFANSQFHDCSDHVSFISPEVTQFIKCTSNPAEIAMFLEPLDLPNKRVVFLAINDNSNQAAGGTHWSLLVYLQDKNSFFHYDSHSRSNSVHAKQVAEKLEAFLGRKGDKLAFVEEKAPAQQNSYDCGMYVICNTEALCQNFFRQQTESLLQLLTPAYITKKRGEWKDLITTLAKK
SENP8 block-2: inhibitors of human SENP8 protease; actives 0.64% (n = 360,000); inhibition, % at 20 µM; recombinant SENP8, Nedd8 substrate fluorescence; AID 602440; in the data active means inhibition mostly above about 40%, no sharp cut-off; inactive means mostly below about 27%
SENP6 block: SENP6 protease inhibition | Q9GZR1 | Recombinant SENP6 catalytic domain, aminoluciferin luminescence | inhibition, % at 10 µM | actives 1.8% (n = 330,000);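 active means inhibition above about 50% at the single tested dose, limit read from the data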;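 further: plate controls were DMSO wells with enzyme for no effect and DMSO wells lacking enzyme for full effect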
Target sequence (Q9GZR1 628-1112 limits assumed): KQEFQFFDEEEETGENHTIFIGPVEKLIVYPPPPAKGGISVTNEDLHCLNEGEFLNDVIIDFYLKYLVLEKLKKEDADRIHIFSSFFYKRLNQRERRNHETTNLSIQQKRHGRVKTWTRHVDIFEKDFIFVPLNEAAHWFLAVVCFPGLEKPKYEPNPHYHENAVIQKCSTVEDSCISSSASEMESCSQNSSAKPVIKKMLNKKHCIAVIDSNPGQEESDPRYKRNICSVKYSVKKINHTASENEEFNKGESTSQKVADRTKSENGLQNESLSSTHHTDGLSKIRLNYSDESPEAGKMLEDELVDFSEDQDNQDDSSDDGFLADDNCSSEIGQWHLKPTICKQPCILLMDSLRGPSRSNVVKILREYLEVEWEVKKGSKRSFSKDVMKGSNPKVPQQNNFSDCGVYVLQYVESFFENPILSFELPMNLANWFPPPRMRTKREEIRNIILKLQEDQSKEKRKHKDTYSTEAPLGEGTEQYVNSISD
SENP1 FRET inh: SENP1 (human) catalytic domain inhibition | inhibition, % at 10 µM | Q9P0U3 | actives 0.21% (n = 360,000) | recombinant SENP1 catalytic domain, CyPet-SUMO1-YPet FRET cleavage;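 active means inhibition at least 30% at 10 µM, raw YFP signal under a set limit, fluorescence ratio 0.5 to 1.5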;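 further: 0% = enzyme with DMSO and 100% = no enzyme wells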
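Assay system – human recombinant His6-tagged SENP1 catalytic domain enzyme · Input – SENP1 enzyme, 20 pM final · Buffer or medium – Tris pH 8 buffer plus EDTA, NaCl, BME, BSA, NP40, catalase · Schedule – 50 min reaction at room temperature · Technique – FRET read of cyan and yellow fluorescence · Control set – no-enzyme wells low, DMSO-plus-enzyme wells high control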
SENP8 conf: human SENP8 inhibition, confirmed | shares compounds with SENP7 inh | Recombinant SENP8, Z-RLRGG-aminoluciferin luminescence, 60 min | inhibition, % at 12.5 µM | actives 40% (n = 6,200) | AID 488912;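 active means mean inhibition across replicates above about 50%, limit read from the data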
SENP6 confirm: human SENP6 inhibition, confirmed. recombinant SENP6, Z-RLRGG-aminoluciferin luminescence. inhibition, % at 12.5 µM. shares compounds with SENP7 inh. actives 58% (n = 6,200)
SENP7 confirm: human SENP7 inhibition, confirmed; shares compounds with SENP7 inh; recombinant SENP7, Z-RLRGG-aminoluciferin luminescence, 40 min; inhibition, % at 12.5 µM; actives 69% (n = 6,200); AID 488917
Casp3 SENP sel: caspase-3 inhibition (SENP selectivity assay); AID 488918; shares compounds with SENP7 inh; actives 60% (n = 6,200); inhibition, % at 12.5 µM; purified caspase-3, Z-DEVD-aminoluciferin luminescence, 60 min;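 active means mean inhibition above about 50%, limit read from the data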;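 further: plate controls were enzyme with DMSO for no effect and wells without caspase-3 for full effect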
SENP luc ctr: interferes with luciferase luminescence in SENP counter-screen; shares compounds with SENP7 inh; Pre-incubated SENP8/Z-RLRGG-aminoluciferin, luciferase luminescence interference; inhibition, % at 12.5 µM; actives 39% (n = 6,200); AID 488919;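 active means mean inhibition above about 50% when retested at one dose, limit read from the data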;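 further: plate controls were DMSO wells with completed reaction for no effect and substrate without enzyme for full effect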
* marks the source's active call; other numbers are inactive results; ? = inconclusive; / = no result given. Only some compounds are listed: those with a hit (about 2.6% of all), similar ones and a draw of the others.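 How the source made its calls, unless noted: active means mean inhibition above about 50% in the one-dose retest (limit read from the data); inactive means the rest.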

SMILES | Platelet DG rel | SENP7 inh | SENP8 block-1 | SENP8 block-2 | SENP6 block | SENP1 FRET inh | SENP8 conf | SENP6 confirm | SENP7 confirm | Casp3 SENP sel | SENP luc ctr
Cn1nc(/C=C/c2ccccc2)ccc1=O | 12 | 58* | 41 | -396 | 54* | 2 | 28 | 32 | 76* | 76* | 55*
Oc1ccc(/C=C/c2ccc3ccccc3n2)cc1 | 90* | 102* | 98* | -395 | 101* | 20 | 100* | 100* | 103* | 99* | 98*
COc1ccccc1C(=O)Nc1ccc2c(c1)OCCO2 | 12 | 43 | 16 | 13 | 53* | -2 | 32 | 30 | 71* | 69* | 52*
c1ccc(-c2csc(Nc3ccccn3)n2)cc1 | 2 | 98* | 94* | 21 | 96* | 2 | -11 | 96* | 102* | 82* | 79*
Brc1ccccc1-c1nnc(-c2cccnc2)o1 | 4 | 5 | -8 | 9 | 11 | 1 | / | / | / | / | /
CO/C([O-])=N/c1c[n+](-c2ccc(C)cc2)no1 | 0 | 2 | -2 | 4 | -4 | 2 | / | / | / | / | /
CCOC(=O)c1ccc(NCc2nc3ccccc3[nH]2)cc1 | -1 | 58* | 85* | -46 | 93* | -19 | 67* | 61* | 83* | 68* | 71*
CCCc1[nH]n(-c2ccc([N+](=O)[O-])cc2)c(=O)c1C=NCCCn1ccnc1 | 4 | -1 | -5 | 17 | 2 | 1 | / | / | / | / | /
O=C(N/N=C/c1ccc(-c2ccccc2C(=O)O)o1)c1cccs1 | 15 | 19 | 21 | -307 | 51* | -11 | 41 | 32 | 64* | 73* | 20
C=CCN(c1nc(C)cc(OC)n1)S(=O)(=O)c1ccc(C)cc1 | -5 | -16 | -11 | 18 | -13 | 2 | / | / | / | / | /
Nc1ncnc2c1ncn2C1OC(CO)C2OC21 (stereo not given) | / | / | / | 4 | / | 1 | / | / | / | / | /
CCN(C(=O)COC(=O)c1cccnc1Nc1cccc(C(F)(F)F)c1)C1CCS(=O)(=O)C1 (stereo not given) | 0 | 72* | 50 | -42 | 63* | 1 | 66* | 64* | 86* | 50 | 64*
COc1cccc(NC(=O)CSc2ccc3nnc(-c4cccnc4)n3n2)c1 | 2 | -11 | 3 | -16 | -15 | -3 | / | / | / | / | /
O=C(NCc1ccc2c(c1)OCO2)c1ccccc1 | 2 | -7 | -14 | 2 | -2 | -2 | / | / | / | / | /
COc1cc(NC(=O)c2cc(-c3ccc4c(c3)OCO4)on2)cc(OC)c1OC | -34 | 2 | 6 | 5 | -9 | -2 | / | / | / | / | /
Oc1ccccc1N=N/C(=N/Nc1ccccc1O)c1ccccc1 | -1 | 1 | 2 | 15 | 1 | 3 | / | / | / | / | /
Cc1ccc2c(c1)C(N1CCCC1=O)CC(c1ccco1)N2 (stereo not given) | 14 | -8 | 95* | -473 | 94* | -18 | 22 | 82* | 100* | 95* | 17
Cc1ccc(-c2nc3cc(Cl)ccc3o2)cc1 | -2 | 90* | 75* | 0 | 91* | 2 | 7 | 17 | 35 | 13 | 6
O=C(Oc1ccc(-c2cnc3ccccc3n2)cc1)c1ccco1 | 45 | 98* | 92* | 3 | 88* | 1 | 76* | 83* | 94* | 87* | 42
O=C(Oc1ccc(OC(=O)N2CCOCC2)cc1)c1ccccc1 | -3 | 56* | 26 | 22 | 38 | 3 | -20 | 19 | 72* | 47 | -2
O=S(=O)(c1ccccc1)C1(C2CC(c3ccccc3)=NO2)CC(O)C1 (stereo not given) | -2 | -1 | -2 | 4 | -13 | 1 | / | / | / | / | /
CC1(C(=O)NS(=O)(=O)c2cccc(F)c2)CCN1C(=O)C/C=C/c1ccccc1 (stereo not given) | / | / | / | 16 | / | 1 | / | / | / | / | /
CC1=NN(C(N)=S)C(=O)C1N=Nc1c(Cl)cc([N+](=O)[O-])cc1Cl (stereo not given) | -2 | 82* | 95* | 47* | 98* | 7 | 96* | 96* | 101* | 95* | 65*
Cc1cccc(OCc2cc(-c3ccccc3)no2)c1C | -8 | 67* | 55* | 19 | 67* | -2 | 9 | 43 | 70* | 38 | 20
COc1ccc(-c2nc(-c3ccc(C(=O)O)cc3)no2)cc1 | 5 | 95* | 97* | 12 | 98* | 4 | 98* | 98* | 102* | 86* | 97*
SMILES | Platelet DG rel | SENP7 inh | SENP8 block-1 | SENP8 block-2 | SENP6 block | SENP1 FRET inh | SENP8 conf | SENP6 confirm | SENP7 confirm | Casp3 SENP sel | SENP luc ctr
O=C(Nc1ccc2c(c1)OCO2)c1ccc(Cl)nc1 | -8 | -2 | -7 | 12 | -3 | 0 | / | / | / | / | /
O=C(CCN1CCCCC1)c1ccc2c(c1)OCO2 | -2 | -9 | -4 | 8 | 1 | 0 | / | / | / | / | /
CC(=O)OCCCN(C)CC/C=C1/c2ccccc2CSc2ccccc21 | 4 | 3 | 1 | 18 | -41 | -2 | / | / | / | / | /
CC(CNC(=O)CCn1ccc2cc(S(=O)(=O)N3CCCC3)ccc21)c1ccccc1 (stereo not given) | 10 | -4 | -6 | -2 | 1 | 2 | / | / | / | / | /
CC1C(=O)CCN(C(C)(C)C)C1C (stereo not given) | 2 | 12 | 1 | 15 | -6 | 0 | / | / | / | / | /
Oc1ccc(-c2csc(-c3ccccc3)n2)cc1O | 12 | 29 | 36 | 13 | 54* | -3 | 60* | 56* | 73* | 10 | 68*
Cc1ccc(-c2nc(-c3ccccc3)no2)c(Cl)c1 | 19 | 100* | 97* | -3 | 98* | 1 | 96* | 99* | 102* | 97* | 83*
CCCNC(=O)C1CC(=O)N(c2ccc(OCc3ccc(Cl)cc3)cc2)C1 (stereo not given) | 5 | 88* | 61* | 4 | 84* | 2 | 37 | 37 | 38 | 44 | 13
O=C(Cc1ccc(Cl)cc1)NCC(=O)N1CCC2(CC1)NCCc1[nH]cnc12 | / | / | / | 11 | / | 0 | / | / | / | / | /
Nc1nccc(SCc2ccc(Cl)cc2Cl)n1 | / | / | / | 7 | / | -2 | / | / | / | / | /
O=C(Cn1cc(SCc2ccc(F)cc2)c2ccccc21)N1CCOCC1 | 0 | 22 | 16 | 18 | 58* | 2 | 50* | 48 | 79* | 27 | 36
N/C(=N\O)c1cn(Cc2ccccc2Cl)c2ccccc12 | 6 | 3 | -2 | 18 | -30 | -1 | / | / | / | / | /
